Values after ≈ are worked out from the molar mass of the structure shown. Active and inactive are the calls of the source. The rule behind the calls is not given here.

Experiment [1] relates to Mycolicibacterium smegmatis. Nature of the experiment: Antimicrobial activity against Mycobacterium smegmatis str. MC2 155 by broth dilution method. Type of experiment: functional. In outline:
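M. smegmatis mc2155 grown and assayed at 37 °C in NE13 medium. Broth dilution with twofold serial dilutions, top concentration 128 μg/mL, run in triplicate. Resazurin read-out; MIC is the lowest concentration preventing the blue-to-pink change. For MBC, each well was subcultured into fresh medium before resazurin was added, then read the same way.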
In general terms: Dilution methods test growth across graded concentrations, often in twofold steps.

The next experiment deals with Staphylococcus aureus. Nature of the experiment: Antimicrobial activity against Staphylococcus aureus RN4220 at 50 ug after 16 to 18 hrs by disk diffusion method. Type of experiment: functional. The settings on record: read-out: DIZ. A digest of the protocol:
(§1)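 Disk diffusion: strains grown at 37 °C in NE13 medium. Agar plates swabbed from 10^6 cells/mL suspensions; 6 mm paper disks loaded with 50 μg compound; growth-inhibition zones measured after 16−18 h.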
(In general: Agar diffusion results depend on both activity and mobility in agar.)

For another experiment, the system named is Escherichia coli. Nature of the experiment: Antimicrobial activity against Escherichia coli O157:H7. Type of experiment: functional, organism-based.
The next experiment relates to Acinetobacter baumannii. In words: Antimicrobial activity against Acinetobacter baumannii ATCC 19606. Type of experiment: functional, organism-based. The settings on record: ATCC 19606 = CIP 70.34 = JCM 6841. In outline:
(§2)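 Disk diffusion spectrum test: agar plates swabbed from 10^6 cells/mL suspensions of each strain; 6 mm paper disks carrying 50 μg compound; inhibition zone sizes read after 16−18 h.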

Experiment [2] relates to Mycobacterium tuberculosis. In words: Antimicrobial activity against Mycobacterium tuberculosis H37Rv by MTT assay. Format: functional, organism-based. A digest of the protocol: (§3)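 Strains were grown in Middlebrook 7H9 with 0.2% glycerol and 10% ADC; tyloxapol was omitted in assays. Inoculum of 10^5 cells/mL was exposed to 2-fold serial dilutions at 37 °C in 5% CO2 for 7 d. MTT (2.5 mg/mL) was then added for 24 h, followed by 10% Na lauryl sulfate, and OD570 read after 24 h. IC50 came from a four-parameter log2 dose-response fit, in triplicate.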
(Tetrazolium dyes change colour on reduction, which living cells bring about.)

For a further experiment, the system named is Pseudomonas aeruginosa. In words: Antimicrobial activity against Pseudomonas aeruginosa PAO1. Format: functional, organism-based. A digest of the protocol:
as §2

In a further experiment the test system is Salmonella typhimurium. Nature of the experiment: Antimicrobial activity against Salmonella typhimurium ATCC 14028. The settings on record: Salmonella enterica subsp. enterica serovar Typhimurium. Type of experiment: functional, organism-based. In outline:
as §2

For experiment [3], the system named is Mycobacterium tuberculosis. Nature of the experiment: Antimicrobial activity against Mycobacterium tuberculosis CDC1551 by MTT assay. Type of experiment: functional. In outline:
as §3

The subject of experiment [4] is Mycobacterium tuberculosis. Nature of the experiment: Antimicrobial activity against Mycobacterium tuberculosis str. Erdman by MTT assay. Type of experiment: functional. A digest of the protocol: as §3
A further experiment deals with Micrococcus luteus. In words: Antimicrobial activity against Micrococcus luteus JVC1154 at 50 ug after 16 to 18 hrs by disk diffusion method. Type of experiment: functional. The settings on record: read-out: DIZ. In outline:
as §1

As to `NNC(=O)c1ccncc1` [ISONIAZID], the MIC (in general, the lowest concentration found to suppress growth) in [1] is 8 µg/mL (≈ 58.3 µM).

Regarding `CN[C@@H]1[C@H](O)[C@H](NC)[C@H]2O[C@@]3(O)C(=O)C[C@@H](C)O[C@H]3O[C@@H]2[C@H]1O` [SPECTINOMYCIN], the MIC in experiment [1] stood at 32 µg/mL (≈ 96.3 µM).

For the compound `CCCCCCCCCC[C@H](O)[C@@H]1O[C@]12C=CC(=O)O2` [RAMARIOLIDE A], the MIC in [1] was 8 µg/mL (≈ 28.3 µM); in experiment [2], 64 µg/mL (≈ 227 µM); in experiment [3] it was 64 µg/mL (≈ 227 µM); in experiment [4] it was 64 µg/mL (≈ 227 µM). Besides, the zone of inhibition at 50 µg/disc in the experiment with Staphylococcus aureus was determined as 15 mm; with Micrococcus luteus it was 18 mm. The outcome with Escherichia coli, in the experiment on Acinetobacter baumannii, in the experiment on Pseudomonas aeruginosa and with Salmonella typhimurium was inactive. In addition, the IC50 in [2], in experiment [3] and in [4] was 53 µg/mL (≈ 188 µM) each time.

The values above are taken from ChEMBL document CHEMBL2203094, “Ramariolides A-D, antimycobacterial butenolides isolated from the mushroom Ramaria cystidiophora” (J Nat Prod, 2012).
